High-throughput results deposited in PubChem by several laboratories.
ABHD5-PLIN5 inh: ABHD5-PLIN5 interaction inhibitors, primary screen, cell lysate, split luciferase complementation, luminescence. AID 602281, 2012. inhibition, % at 4 µM. hit rate 0.78% among 360,000. Split G. princeps luciferase complementation, 4 h;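 active means inhibition above the mean inhibition across every tested compound plus 3 SD, cut at about 22% in these data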;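 further: 0% = DMSO only wells and the 100% control is not disclosed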
FN deposit inh: inhibitors of fibronectin matrix deposition, primary screen, AH1F cells, Alexa488-fibronectin fluorescence, plate reader; hit rate 0.086% among 350,000; AID 743247, 2014; AH1F fibroblasts, overnight; inhibition, % at 12.6 µM;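 active means mean inhibition across replicates of 30% or more, regardless of how many single replicates reach that level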;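 further: positive control wells lacked labelled fibronectin entirely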
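Measured by – fluorescence 485/525 nm · System – AH1F fibroblast monolayer, labelled fibronectin deposition · Amount – 10000 cells per well · Buffer or medium – serum-reduced DMEM (2% serum) · Doses – single dose, pinned · Also added – fluorescent fibronectin at 24 nM final · Schedule – 1 h cell attachment, overnight exposure to compound and label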
A3A deaminase: APOBEC3A ssDNA deaminase inhibitors, primary screen, selectivity assay for APOBEC3G inhibitor project, biochemical, FAM/TAMRA oligo cleavage fluorescence | AID 493011, 2011 | inhibition, % at 20 µM | recombinant A3A, FAM/TAMRA ssDNA deamination fluorescence | DNA dC->dU-editing enzyme APOBEC-3A (Homo sapiens), P31941 | hit rate 0.41% among 330,000;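 active means at least 40% inhibition at 20 µM here, with at most 30% in a related deaminase screen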;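 further: plate controls were A3A with DMSO for no effect and wells lacking A3A enzyme for full effect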
Target sequence (P31941 whole entry, looked up): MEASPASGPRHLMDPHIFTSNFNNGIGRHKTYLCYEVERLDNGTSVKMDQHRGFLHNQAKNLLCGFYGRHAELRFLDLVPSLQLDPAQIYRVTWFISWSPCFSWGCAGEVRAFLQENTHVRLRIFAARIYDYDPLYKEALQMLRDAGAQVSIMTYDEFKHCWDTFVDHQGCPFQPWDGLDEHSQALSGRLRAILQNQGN
A3G deaminase: APOBEC3G DNA deaminase inhibitors, primary screen, biochemical, fluorescence, single-stranded DNA substrate, uHTS | recombinant A3G, ssDNA deamination FAM/TAMRA fluorescence | AID 493012, 2011 | hit rate 0.28% among 330,000 | DNA dC->dU-editing enzyme APOBEC-3G (Homo sapiens), Q9HC16 | inhibition, % at 20 µM;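 active means inhibition of at least 40% at 20 µM, with no more than 30% in the related APOBEC3A deaminase screen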;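 further: plate controls were DMSO wells with A3G for no effect and wells lacking A3G enzyme for full effect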
ABHD5-PLIN5 conf: ABHD5-PLIN5 interaction inhibitors, confirmation, biochemical, luminescence; inhibition, % at 4 µM; hit rate 67% among 2,200; shares compounds with ABHD5-PLIN5 inh; in the data active means inhibition above about 23%;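 further: 0% = DMSO vehicle wells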
HNF4 counter: HNF4 dimerization inhibitors, counter-screen for ABHD5-PLIN5 interaction inhibitor project, biochemical, split-luciferase complementation, luminescence | hit rate 77% among 2,200 | inhibition, % at 4 µM | AID 651674, 2012 | shares compounds with ABHD5-PLIN5 inh;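 active means mean inhibition across replicate wells exceeding the computed hit threshold, cut at about 13% in these data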;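 further: light from luciferase halves that rejoin when HNF4 fusion proteins dimerize; 0% = DMSO only wells and the 100% control is not given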
Target sequence (P41235 whole entry, looked up, the tested form may be a part): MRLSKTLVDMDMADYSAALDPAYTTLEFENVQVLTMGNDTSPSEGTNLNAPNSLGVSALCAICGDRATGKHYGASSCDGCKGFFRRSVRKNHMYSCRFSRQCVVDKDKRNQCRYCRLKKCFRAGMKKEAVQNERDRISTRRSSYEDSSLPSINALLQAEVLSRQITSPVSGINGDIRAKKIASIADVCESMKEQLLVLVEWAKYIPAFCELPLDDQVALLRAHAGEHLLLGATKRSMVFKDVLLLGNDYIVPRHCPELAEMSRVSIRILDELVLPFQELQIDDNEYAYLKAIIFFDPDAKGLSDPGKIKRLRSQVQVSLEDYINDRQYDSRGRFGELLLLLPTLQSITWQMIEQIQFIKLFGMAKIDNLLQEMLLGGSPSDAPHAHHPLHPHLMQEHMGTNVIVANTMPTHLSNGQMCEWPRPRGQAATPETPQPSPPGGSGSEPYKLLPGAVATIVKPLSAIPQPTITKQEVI
Starred values were filed as active, the others as inactive; · = no result given. A selection: hits, their analogues and other compounds. The true share with any hit is near 1.2%.

SMILES | ABHD5-PLIN5 inh | FN deposit inh | A3A deaminase | A3G deaminase | ABHD5-PLIN5 conf | HNF4 counter
Cc1cc(C)c2sc(N(CCCN(C)C)C(=O)CN3C(=O)c4ccccc4C3=O)nc2c1 | 24* | 0 | 2 | -3 | 14 | 4
CCN1CCN(C(=O)/C=C/c2ccc(C)o2)CC1 | -1 | 2 | -1 | -6 | · | ·
CCOC(=O)CS(=O)(=O)c1ccccc1 | 1 | -6 | -1 | -3 | · | ·
CCN1C(N(C)CCc2c[nH]c3ccccc23)=N[C@@H](c2cccc(C(F)(F)F)c2)C(C(=O)OC)=C1C | 1 | · | 31 | 4 | · | ·
COCCn1c(=N)c(C(=O)NCc2ccco2)cc2c(=O)n3ccccc3nc21 | 25* | 7 | 6 | 5 | 7 | 33*
Cc1noc(C)c1S(=O)(=O)N1[C@@H]2CNC[C@H]1C2c1ccc(-c2cccc(F)c2)cc1 (some centres not stated) | · | -1 | · | · | · | ·
COc1ccccc1/C=C/C(=O)c1ccccc1 | 29* | 5 | · | · | 55* | 34*
CO[C@@H]1CC[C@H]2CCN(C)C(=O)[C@H](C)CN(C)C(=O)c3cc(C#N)ccc3OC[C@H]1O2 | · | 1 | · | · | · | ·
COc1ccc(NC(=O)N(C)C[C@@H]2Oc3cc(C#CCN(C)C)ccc3S(=O)(=O)N([C@@H](C)CO)C[C@@H]2C)cc1 | · | 9 | · | · | · | ·
C[N+]1(CC2COC3(CCCCC3)O2)CCCC1 (configuration not stated) | 2 | 0 | 32 | 29 | · | ·
O=C(/C=C/c1ccc2c(c1)OCO2)c1cccnc1 | 28* | 2 | -4 | -10 | 63* | 54*
CSc1ccc(/C=C/C(=O)c2ccc(NC(C)=O)cc2)cc1 | 25* | · | 1 | 1 | 52* | 41*
COc1ccc(CCNC(=O)CCCCC(=O)NCCc2ccc(OC)cc2)cc1 | -1 | -3 | -7 | -1 | · | ·
CCOc1cccc(=O)c2c(C)n(Cc3ccco3)c(C)c12 | 24* | -7 | 4 | -8 | 29* | 55*
C#CCOCCOCCOCCNc1nc(N2CCN(C(=O)CCCCCCCCCCNC(=O)[C@@H](CCSC)n3cc(CCO)nn3)CC2)nc(N2CCN(C(=O)CCCCCCCCCCNC(=O)[C@@H]([C@H](C)O)n3cc(C)nn3)CC2)n1 | 53* | 7 | 0 | 0 | 8 | -17
O=C1Nc2ccccc2/C1=C\C(=O)c1ccccc1 | 50* | 4 | -3 | -10 | 82* | 96*
O=C(/C=C\c1cccs1)c1c(O)ccc2ccc(=O)oc12 | 25* | -3 | -4 | -9 | 34* | 37*
CCCCCc1cc(=O)oc2c(C(CCN3CCCCC3)c3ccc(OC)cc3)c(OC)cc(OC)c12 (configuration not stated) | 26* | 1 | 0 | -8 | 7 | 6
O=C(/C=C/c1ccc(-c2ccccc2[N+](=O)[O-])o1)c1ccco1 | 30* | -2 | 4 | -4 | 64* | 48*
Cn1c(CN2CCCCC2)nc2cc(NC(=O)c3ccc(Cl)cc3)ccc21 | -3 | -2 | -3 | -10 | · | ·
O=S(=O)(N=C1C=CC(=NS(=O)(=O)c2ccccc2)c2ccccc21)c1ccccc1 | 33* | 4 | · | · | 63* | 42*
O=[N+]([O-])c1ccc(N2CCN(S(=O)(=O)c3ccccc3)CC2)cc1NCCN1CCOCC1 | 23* | 13 | 5 | 0 | 2 | 9
O=c1[nH]c(-c2cccnc2)nc2ccccc12 | 1 | -3 | 5 | -1 | · | ·
O=C(O)C1CC(c2ccccc2)=NO1 (configuration not stated) | -8 | -20 | 6 | 5 | · | ·
CCOC(=O)C1CCN(Cc2ccc(OC)c(C)c2OC)CC1 | 4 | · | -3 | -9 | · | ·
SMILES | ABHD5-PLIN5 inh | FN deposit inh | A3A deaminase | A3G deaminase | ABHD5-PLIN5 conf | HNF4 counter
CCC(c1nnnn1Cc1ccco1)N(Cc1cc2cc(C)cc(C)c2[nH]c1=O)CC1CCCO1 (configuration not stated) | 28* | · | 2 | 4 | 10 | 10
CN1c2ccc(-c3cccc(C#N)c3)cc2[C@@H]2[C@@H](CCN2C(=O)NC2CCCC2)[C@@H]1CO | · | 0 | · | · | · | ·
COc1ccc(C(CC(=O)N2CCOCC2)c2c(OC)cc(OC)c3ccc(=O)oc23)cc1 (configuration not stated) | -1 | 2 | 12 | 16 | · | ·
O=C(Nc1nc2ccccc2[nH]1)NC1CCCCC1 | 102* | · | 2 | 5 | 4 | 3
C[C@@H]1CN([C@@H](C)CO)C(=O)c2c(c3ccccc3n2C)-c2ccccc2CO[C@@H]1CN(C)C(=O)c1ccccc1 | · | -16 | · | · | · | ·
COc1cc(CNCc2ccccn2)ccc1OCc1ccc(Cl)cc1Cl | 25* | · | 1 | -3 | 7 | 7
O=C(Cn1nc(CNc2ccc(Cl)cc2)[n+]2c1CCCCC2)c1ccccc1 | 25* | 5 | -1 | -8 | 13 | 4
C[C@H]1CN([C@@H](C)CO)C(=O)c2ccccc2-c2ccccc2CO[C@H]1CN(C)S(=O)(=O)c1ccccc1F | · | -5 | · | · | · | ·
COc1ccccc1C(=O)/C=C/c1ccc(N2CCCCC2)c([N+](=O)[O-])c1 | 37* | 7 | 4 | 0 | 64* | 67*
CC(=O)Oc1ccccc1C(=O)C=Cc1cccc([N+](=O)[O-])c1 | 99* | · | · | · | 104* | 109*
CO[C@@H]1CN(C)C(=O)c2cc(NC(C)=O)ccc2OC[C@H](C)N(C(=O)c2ccc(F)cc2)C[C@H]1C | · | 1 | · | · | · | ·
CC[C@@H]1CC=CC[C@@H](C)Oc2ccccc2C(=O)N(C)[C@H](C(C)C)C(=O)N1 (mixture of isomers) | · | -10 | · | · | · | ·
COc1ccc(Cl)cc1N/C(N)=N/c1nc(CSc2ccc(C)cc2)cc(=O)[nH]1 | 104* | -4 | -2 | -6 | 3 | 5
CCOc1ccc(NC(=O)CN(C)C(=O)C2CC(=O)N(Cc3ccco3)C2)cc1OCC (configuration not stated) | 23* | 5 | 6 | -9 | 29* | 24*
COC(=O)c1ccccc1NC(=S)NC(=O)COc1ccccc1 | -6 | · | -7 | -10 | · | ·
C=C1C(=O)OC2C=C(CO)C3OC3C3OC3(C)CC(OC(=O)/C(=C/C)COC(C)=O)C12 (configuration not stated) | 52* | -1 | · | · | 73* | 82*
O=C(/C=C/c1ccco1)c1cccc([N+](=O)[O-])c1 | 29* | -6 | · | · | 46* | 30*
Cc1ccc(S(=O)(=O)Nc2cccc3c2O[C@H](CN(C)S(=O)(=O)c2cccs2)[C@H](C)CN([C@@H](C)CO)C3=O)cc1 | · | 7 | · | · | · | ·
